# In ChEMBL document CHEMBL1275442, “Pharmacokinetics and tissue distribution of anidulafungin in rats” (Antimicrob Agents Chemother, 2008):
# Key:
# Assay type in all cases: ADME, organism-based
# [1] = Tmax in F344 rat kidney at 5 mg/kg, iv administered as single bolus dose by HPLC method; parameters: dose 5 mg/kg, route intravenous
# Procedure, shortened: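 F344 males, 10 to 11 weeks old and 223.6 to 243.8 g, got a single 5 mg/kg iv dose of [14C]anidulafungin over about 5 min. Plasma and tissues were collected predose and at 0.083 to 72 h, n = 3 per time point. Parent drug was quantified by HPLC-UV, with LLOQ/ULOQ of 20/5,120 ng/ml in plasma and 220/56,320 ng/g in tissue. Noncompartmental parameters came from a composite mean concentration-time profile.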
# [2] = tested on: Spleen; assay: AUC (0 to infinity) in F344 rat spleen at 5 mg/kg, iv administered as single bolus dose; parameters: time infinity, dose 5 mg/kg, route intravenous; conditions: in vivo
# Procedure, shortened: (§1)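 Male F344 rats, 10–11 weeks, 223.6–243.8 g, given one IV dose of [¹⁴C]anidulafungin, 5 mg/kg, over about 5 min. Tissues and blood sampled at 0.083–72 h (n = 3 rats per time). Parent drug measured by HPLC; LLOQ/ULOQ were 20/5,120 ng/ml for plasma and 220/56,320 ng/g for tissue. Noncompartmental parameters taken from the composite mean profile.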
# [3] = tested on: Liver; assay: Drug level in Long Evans rat liver assessed as high disposition of radioactivity per gram of tissue at 5 mg/kg, iv administered as single bolus dose measured 72 hrs postdose by autoradiography; parameters: dose 5 mg/kg, route intravenous; conditions: in vivo
# Procedure, shortened: (§2)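 Male pigmented Long Evans (HsdBlu:LE) rats, 7.5 weeks old, 202 to 217 g, single iv [¹⁴C]anidulafungin; one rat per sampling time. Euthanized by isoflurane and cardiac-puncture exsanguination. Sagittal whole-body sections quantified by phosphorimaging autoradiography, single samples corrected for section thickness across multiple sections per tissue. Concentrations (μg eq/g drug-derived radioactivity) interpolated from least-squares standard curves per scan.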
# [4] = tested on: Spleen; assay: Drug level in Long Evans rat spleen assessed as radioactivity per gram of tissue at 5 mg/kg, iv administered as single bolus dose measured 0.5 hrs postdose by autoradiography; parameters: dose 5 mg/kg, route intravenous; conditions: in vivo
# Procedure, shortened: (§3)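 Male pigmented Long Evans (HsdBlu:LE) rats, 7.5 weeks old and 202 to 217 g, got a single iv dose of [14C]anidulafungin at 5 mg/kg. One rat per time point (0.5, 6, 12, 24, 72, 168 h) was euthanised by isoflurane and cardiac-puncture exsanguination. Sagittal whole-body sections were quantified by phosphorimaging. Samples were thickness-corrected, and concentrations (μg eq/g) were interpolated from least-squares standard curves.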
# [5] = tested on: Muscle tissue; assay: Tmax in F344 rat muscle assessed as total compound-derived radioactivity at 5 mg/kg, iv administered as single bolus dose […]; parameters: dose 5 mg/kg, route intravenous; conditions: in vivo
# Procedure, shortened: (§4)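 Male F344 rats, 10 to 11 weeks old and 223.6 to 243.8 g, got one iv dose of [14C]anidulafungin at 5 mg/kg over about 5 min. Blood, CSF, kidney, liver, lung, quadriceps, spleen and skin were sampled predose and at 0.083 to 72 h, 3 rats per time. Total radioactivity (parent plus metabolites) was measured by liquid scintillation counting. Parameters were noncompartmental, from a composite mean profile.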
# [6] = tested on: Plasma; assay: Cmax in F344 rat plasma assessed as total compound-derived radioactivity per gram of tissue at 5 mg/kg, iv administered as single bolus dose after 5 mins by HPLC method; parameters: dose 5 mg/kg, route intravenous; conditions: in vivo
# Procedure, shortened: (§5)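 Same F344 study: single 5 mg/kg IV [¹⁴C]anidulafungin given over about 5 min. Total drug-derived radioactivity (parent plus metabolites) counted by liquid scintillation, in […]. Noncompartmental analysis of the composite mean profile.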
# [7] = tested on: Lung; assay: Drug level in Long Evans rat lung assessed as radioactivity per gram of tissue at 5 mg/kg, iv administered as single bolus dose measured 0.5 hrs postdose by autoradiography; parameters: dose 5 mg/kg, route intravenous; conditions: in vivo; procedure, shortened: as §2
# [8] = tested on: Zone of skin; assay: AUC (0 to 24 hrs) in F344 rat skin assessed as total compound-derived radioactivity per gram of tissue at 5 mg/kg, iv administered as single bolus dose […]; parameters: time < 24 hr, dose 5 mg/kg, route intravenous; conditions: in vivo; procedure, shortened: as §5
# [9] = tested on: Cerebrospinal fluid; assay: Half life in F344 rat cerebrospinal fluid assessed as total compound-derived radioactivity at 5 mg/kg, iv administered as single bolus dose […]; parameters: dose 5 mg/kg, route intravenous; conditions: in vivo; procedure, shortened: as §4
# [10] = tested on: Blood; assay: Drug level in Long Evans rat blood assessed as radioactivity per gram of tissue at 5 mg/kg, iv administered as single bolus dose measured 12 hrs postdose by autoradiography; parameters: dose 5 mg/kg, route intravenous; conditions: in vivo; procedure, shortened: as §2
# [11] = tested on: Muscle tissue; assay: Half life in F344 rat muscle assessed as total compound-derived radioactivity at 5 mg/kg, iv administered as single bolus dose […]; parameters: dose 5 mg/kg, route intravenous; conditions: in vivo; procedure, shortened: as §4
# [12] = tested on: Kidney; assay: Drug level in Long Evans rat kidney assessed as high disposition of radioactivity per gram of tissue at 5 mg/kg, iv administered as single bolus dose measured 0.5 hrs postdose by autoradiography; parameters: dose 5 mg/kg, route intravenous; conditions: in vivo; procedure, shortened: as §2
# [13] = tested on: Kidney; assay: AUC (0 to infinity) in F344 rat kidney assessed as total compound-derived radioactivity per gram of tissue at 5 mg/kg, iv administered as single bolus dose […]; parameters: time infinity, dose 5 mg/kg, route intravenous; conditions: in vivo; procedure, shortened: as §5
# [14] = tested on: Liver; assay: AUC (0 to infinity) in F344 rat liver assessed as total compound-derived radioactivity per gram of tissue at 5 mg/kg, iv administered as single bolus dose […]; parameters: time infinity, dose 5 mg/kg, route intravenous; conditions: in vivo; procedure, shortened: as §5
# [15] = tested on: Zone of skin; assay: AUC (0 to infinity) in F344 rat skin at 5 mg/kg, iv administered as single bolus dose; parameters: time infinity, dose 5 mg/kg, route intravenous; conditions: in vivo; procedure, shortened: as §1
# [16] = Drug level in Long Evans rat eye assessed as radioactivity per gram of tissue at 5 mg/kg, iv administered as single bolus dose measured 24 hrs postdose by autoradiography; parameters: dose 5 mg/kg, route intravenous; conditions: in vivo; procedure, shortened: as §2
# [17] = tested on: Liver; assay: Drug level in Long Evans rat liver assessed as high disposition of radioactivity per gram of tissue at 5 mg/kg, iv administered as single bolus dose measured 168 hrs postdose by autoradiography; parameters: dose 5 mg/kg, route intravenous; conditions: in vivo; procedure, shortened: as §2
# [18] = Cmax in F344 rat spleen at 5 mg/kg, iv administered as single bolus dose after 30 min by HPLC method; parameters: dose 5 mg/kg, route intravenous; procedure, shortened: as §1
# [19] = tested on: Zone of skin; assay: Drug level in Long Evans rat skin assessed as radioactivity per gram of tissue at 5 mg/kg, iv administered as single bolus dose measured 24 hrs postdose by autoradiography; parameters: dose 5 mg/kg, route intravenous; conditions: in vivo; procedure, shortened: as §3
# [20] = tested on: Kidney; assay: Drug level in Long Evans rat kidney assessed as high disposition of radioactivity per gram of tissue at 5 mg/kg, iv administered as single bolus dose measured 24 hrs postdose by autoradiography; parameters: dose 5 mg/kg, route intravenous; conditions: in vivo; procedure, shortened: as §2
# [21] = tested on: Kidney; assay: Drug level in Long Evans rat kidney assessed as low disposition of radioactivity per gram of tissue at 5 mg/kg, iv administered as single bolus dose measured 12 hrs postdose by autoradiography; parameters: dose 5 mg/kg, route intravenous; conditions: in vivo; procedure, shortened: as §2
# [22] = tested on: Kidney; assay: Drug level in Long Evans rat kidney assessed as high disposition of radioactivity per gram of tissue at 5 mg/kg, iv administered as single bolus dose measured 72 hrs postdose by autoradiography; parameters: dose 5 mg/kg, route intravenous; conditions: in vivo; procedure, shortened: as §2
# [23] = tested on: Cerebrum; assay: Drug level in Long Evans rat cerebrum assessed as radioactivity per gram of tissue at 5 mg/kg, iv administered as single bolus dose measured 168 hrs postdose by autoradiography; parameters: dose 5 mg/kg, route intravenous; conditions: in vivo; procedure, shortened: as §2
# [24] = tested on: Lung; assay: AUC (0 to 24 hrs) in F344 rat lung at 5 mg/kg, iv administered as single bolus dose; parameters: time < 24 hr, dose 5 mg/kg, route intravenous; conditions: in vivo; procedure, shortened: as §1
# [25] = tested on: Rattus norvegicus; assay: Volume of distribution in F344 rat assessed as total compound-derived radioactivity at 5 mg/kg, iv administered as single bolus dose; parameters: dose 5 mg/kg, route intravenous; conditions: in vivo; procedure, shortened: as §4
# [26] = tested on: Kidney; assay: Drug level in Long Evans rat kidney assessed as high disposition of radioactivity per gram of tissue at 5 mg/kg, iv administered as single bolus dose measured 12 hrs postdose by autoradiography; parameters: dose 5 mg/kg, route intravenous; conditions: in vivo; procedure, shortened: as §2
structure (smiles),measurement,setting,value
CCCCCOc1ccc(-c2ccc(-c3ccc([14C](=O)N[C@H]4C[C@@H](O)[C@@H](O)NC(=O)[C@@H]5[C@@H](O)[C@@H](C)CN5C(=O)[C@H]([C@@H](C)O)NC(=O)[C@H]([C@H](O)[C@@H](O)c5ccc(O)cc5)NC(=O)[C@@H]5C[C@@H](O)CN5C(=O)[C@H]([C@@H](C)O)NC4=O)cc3)cc2)cc1 [14C-ANIDULAFUNGIN],Tmax,[1],30 min
same,AUC,[2],567.95 µg·h/g
same,Drug uptake,[3],16.9 ugequiv
same,Drug uptake,[4],20.67 ugequiv
same,Tmax,[5],30 min
same,Cmax,[6],7.57 ugequiv/g
same,Drug uptake,[7],22.31 ugequiv
same,AUC,[8],190.73 ugequiv.hr/g
same,t1/2,[9],53.8 h
same,Drug uptake,[10],2.55 ugequiv
same,t1/2,[11],37.5 h
same,Drug uptake,[12],18.09 ugequiv
same,AUC,[13],1437.94 ugequiv.hr/g
same,AUC,[14],2656.38 ugequiv.hr/g
same,AUC,[15],124.11 µg·h/g
same,Drug uptake,[16],2.07 ugequiv
same,Drug uptake,[17],4.27 ugequiv
same,Cmax,[18],24200 ng/g
same,Drug uptake,[19],3.5 ugequiv
same,Drug uptake,[20],12.57 ugequiv
same,Drug uptake,[21],7.54 ugequiv
same,Drug uptake,[22],7.32 ugequiv
same,Drug uptake,[23],0.6 ugequiv
same,AUC,[24],557.77 µg·h/g
same,Vd,[25],0.2 L/kg
same,Drug uptake,[26],14.1 ugequiv
